Test results reported in article PMC3754432 (Journal of the American Chemical Society, 2013).
Where “and” joins values, the source holds several entries; their conditions need not be identical. Identical values can stand only once.

How the values were obtained:
2B6 [1] = conditions: cited from earlier work
Cytochrome P450 2B6 [2] = target: T1, Cytochrome P450 2B6 (Homo sapiens, UniProt P20813, K262R/Y226H); experiment: Isothermal titration calorimetry; format: binding; conditions: 25 °C
T1 sequence (P20813 with tags, fused parts or gaps Y226H/K262R limits assumed): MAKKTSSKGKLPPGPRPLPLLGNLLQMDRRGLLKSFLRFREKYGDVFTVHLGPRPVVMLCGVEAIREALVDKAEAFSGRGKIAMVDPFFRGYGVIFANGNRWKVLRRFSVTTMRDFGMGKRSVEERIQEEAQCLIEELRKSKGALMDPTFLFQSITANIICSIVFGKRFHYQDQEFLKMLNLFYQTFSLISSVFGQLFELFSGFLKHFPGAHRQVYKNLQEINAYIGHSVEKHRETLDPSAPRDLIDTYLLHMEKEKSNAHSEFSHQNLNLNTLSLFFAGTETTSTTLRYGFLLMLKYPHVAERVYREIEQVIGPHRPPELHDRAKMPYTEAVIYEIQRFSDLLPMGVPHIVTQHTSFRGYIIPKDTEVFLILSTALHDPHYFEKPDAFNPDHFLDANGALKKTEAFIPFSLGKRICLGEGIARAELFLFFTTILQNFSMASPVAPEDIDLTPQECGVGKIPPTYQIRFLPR

Cytochrome P450 2B6 [3] = target: T1, Cytochrome P450 2B6; experiment: Spectral binding titration; conditions: for Kd: mean (SD)
Procedure, shortened: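 Human 2B6 (Y226H/K262R), co-expressed with GroEL/ES in E. coli JM109 and purified by Ni-NTA then CM-Sepharose; P450 quantified by reduced CO difference spectra. Titrated at 25 °C with stirring in 50 mM K-phosphate pH 7.4, 500 mM NaCl, 1 mM EDTA, 1 mM TCEP. Ligand was added from acetone (<1% final) and 350–700 nm spectra were recorded. High-spin fraction was derived by PCA against spin-state standards. KS came from a tight-binding fit, or a Hill fit for one ligand.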

Cytochrome P450 2A6 [4] = target: T2, Cytochrome P450 2A6 (Homo sapiens, UniProt P11509); experiment: Isothermal titration calorimetry; format: binding; conditions: 25 °C
T2 sequence (P11509 with tags, fused parts or gaps limits assumed): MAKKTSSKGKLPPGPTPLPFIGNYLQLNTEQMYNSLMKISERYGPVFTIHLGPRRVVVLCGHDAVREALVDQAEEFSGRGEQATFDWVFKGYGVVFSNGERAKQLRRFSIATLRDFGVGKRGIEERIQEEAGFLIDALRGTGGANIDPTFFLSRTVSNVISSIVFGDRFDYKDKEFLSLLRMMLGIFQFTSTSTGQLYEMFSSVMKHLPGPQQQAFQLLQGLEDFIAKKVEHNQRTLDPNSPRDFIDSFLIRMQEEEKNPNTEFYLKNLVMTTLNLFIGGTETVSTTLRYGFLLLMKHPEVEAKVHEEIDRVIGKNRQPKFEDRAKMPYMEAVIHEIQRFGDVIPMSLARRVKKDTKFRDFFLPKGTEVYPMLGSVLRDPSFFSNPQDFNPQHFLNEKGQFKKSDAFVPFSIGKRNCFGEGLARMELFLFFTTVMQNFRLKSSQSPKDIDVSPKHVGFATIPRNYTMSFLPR

Cytochrome P450 2A6 [5] = target: T2, Cytochrome P450 2A6; experiment: Spectral binding titration; conditions: read-out: Ks (spectral dissociation constant), 25 °C, mean (SD)
2B6 [6] = experiment: Maximal binding affinity for 2B6 predicted from logP; design: species or system human; conditions: 298 K, based solely on enthalpy of desolvation, −1.364×logP

In the case of `Clc1ccccc1CN1CCc2sccc2C1` [ticlopidine], the “change in the fraction of high-spin P450” value (2B6 [1]) is listed as 2 – 4%.

For `COC(=O)[C@H](c1ccccc1Cl)N1CCc2sccc2C1` [clopidogrel], the “change in the fraction of high-spin P450” value (2B6 [1]) is given as 2 – 4%.

In the case of `CC1=CCC2C(C1)C2(C)C` (single isomer, unassigned; (+)) [(+)-3-carene], the “KD (KA^−1 from ITC)” value (Cytochrome P450 2B6 [2]; mean (SD)) is reported as 1.82 (0.61) 10^−6 M, the ΔG (Cytochrome P450 2B6 [2]; ITC, mean (SD)) is reported as −7.5 (1.4) kcal/mol and the ΔS (Cytochrome P450 2B6 [2]; ITC, mean (SD)) is reported as 3.2 (2.3) cal/mol/K. For the same compound, the ΔH (Cytochrome P450 2B6 [2]; ITC, mean (SD) of at least three experiments) was −6.3 (2.2) kcal/mol, the “spectral shift upon binding” value (Cytochrome P450 2B6 [3]; 2B6, increase at 390 nm, decrease at 417 nm) was “Type I spectral shift” and the Kd (Cytochrome P450 2B6 [3]; read-out: Ks measured using the Hill equation giving the S50, spectral titration, 2B6, Hill equation, n=2) was 1.6 µM. The “ΔFh (maximal increase in fraction of high-spin P450)” value (Cytochrome P450 2B6 [3]; spectral titration, 25 °C, 2B6) was 42.5 ± 3.4% and 42.5 (3.4) %.

In the case of (+)-α-Pinene, the “KD (KA^−1 from ITC)” value (Cytochrome P450 2B6 [2]; mean (SD)) is reported as 0.22 (0.17) 10^−6 M, the Kd (Cytochrome P450 2B6 [2]; ITC) is reported as roughly 0.22 µM and the “KD (KA^−1 from ITC)” value (Cytochrome P450 2A6 [4]; mean (SD)) is reported as 0.17 (0.05) 10^−6 M. For the same compound, the Kd (Cytochrome P450 2A6 [4]; ITC) was roughly 0.17 µM, the Kd (Cytochrome P450 2B6 [3]; read-out: Ks (spectral dissociation constant), spectral titration, 25 °C, 2B6) was 0.38 µM and the Kd (Cytochrome P450 2A6 [5]) was 34.2 µM. For the same compound, the “maximal binding affinity predicted from logP” value (2B6 [6]) was ~ −6 kcal/mol.
